Assay results published in article PMC5412920 (Journal of Clinical Pharmacology, 2016).
Where two headings read alike, the source gives them in different places. Marks after values point to notes of the source that are not given here.

Columns and labels:
[1] = type: in vivo, human; details: for t1/2: arithmetic mean (SD); for AUC, geometric least-squares mean / Cmax, geometric least-squares mean: fixed-effect ANOVA; for Cmax / MRAUC (metabolite-to-parent AUC ratio) / MRCmax (metabolite-to-parent Cmax ratio) / AUCu / Cmax,u: geometric mean (gCV%); for tmax: median (min-max); for AUCu / Cmax,u: unbound
[2] = type: in vivo, human; details: for t1/2: arithmetic mean (SD); for tmax: median (min-max)
[3] = Hepatic impairment study: excretion in urine; type: in vivo, human
How it was run: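 Urine from hepatic-impairment and healthy subjects was collected at −12 to 0 h predose, then 0–6, 6–12, 12–24, 24–36 and 36–48 h, and every 24 h to 120 h after a single oral dose. Dosing followed an overnight fast, with fasting until 4 h postdose. Analytes were measured by LC-MS/MS (positive electrospray, MRM) against carbon-13 internal standards.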

[4] = NCT02093728 and NCT02046850; cited from earlier work
plasma proteins = experiment: Unbound fraction in plasma; type: in vitro ADME, human; details: healthy subjects; for fu,av: 50 mg, median (min-max)
How it was run: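 Unbound fraction was measured in human plasma by ultrafiltration after a single oral dose. Ultrafiltrate was analysed by LC-MS/MS in MRM mode with carbon-13 internal standards. Within each subject, the mean percentage unbound from 3 results was applied to all of that subject's samples to give the average fraction unbound (fu,av).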

[5] = Renal impairment study: excretion in urine and blood dialysate; type: in vivo, human
How it was run: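 Subjects were ESRD patients on haemodialysis or healthy subjects with creatinine clearance >80 mL/min, each given 50 mg orally while fasted. ESRD patients were dosed once after dialysis and, after a washout of ≥7 days, once 1 h before dialysis. Urine was collected predose and in intervals to 72 h. Dialysate spot samples were taken every 30 min, and parameters were derived by the area under the excretion rate curve method. Analysis was by LC-MS/MS.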

[6] = ESRD, treatment period 1 (50 mg after dialysis)
[7] = ESRD, treatment period 2 (50 mg 1 h before dialysis)
[8] = healthy subjects, 50 mg, geometric mean (gCV%)
[9] = mild hepatic impairment, 50 mg, geometric mean (gCV%)
[10] = moderate hepatic impairment, 50 mg (N = 6) or 25 mg (N = 2), geometric mean (gCV%)
[11] = moderate hepatic impairment, 50 mg dose only
[12] = moderate hepatic impairment, 50 or 25 mg
[13] = severe hepatic impairment, 20 mg

Cmax, ESRD/Healthy Ratio (90%CI) ([1]; ESRD treatment period 1 vs healthy): 84.48 (61.60, 115.86) %
AUC, ESRD/Healthy Ratio (90%CI) ([1]; ESRD treatment period 1 vs healthy, 50 mg): 91.95 (67.73, 124.83) %
AUC lower when dosed before vs after dialysis ([1]; ESRD, 50 mg): 10%
Cmax lower when dosed before vs after dialysis ([1]; ESRD, 50 mg): 15%
t1/2 [1, 6]: 6.28 (2.87) ^d h
AUC, geometric least-squares mean [1, 6]: 171.0 ng·h/mL
Cmax [1, 6]: 45.1 (40.4) ng/mL
tmax [1, 6]: 1.25 (0.50‐3.00) h
Cmax, geometric least-squares mean ([1]; ESRD, treatment period 1): 45.15 ng/mL
MRAUC (metabolite-to-parent AUC ratio) ([1]; ESRD, treatment period 1): 0.0864 (45.9) ^d
MRCmax (metabolite-to-parent Cmax ratio) ([1]; ESRD, treatment period 1): 0.0623 (42.8)
t1/2 [1, 7]: 5.79 (2.52) ^d h
Cmax [1, 7]: 38.5 (57.7) ng/mL
tmax [1, 7]: 1.50 (1.00‐2.00) h
MRAUC (metabolite-to-parent AUC ratio) ([1]; ESRD, treatment period 2): 0.0930 (48.6) ^d
MRCmax (metabolite-to-parent Cmax ratio) ([1]; ESRD, treatment period 2): 0.0759 (35.9)
t1/2 ([1]; healthy subjects, 50 mg): 5.41 (1.40) h
AUC, geometric least-squares mean ([1]; healthy subjects, 50 mg): 185.9 ng·h/mL
Cmax ([1]; healthy subjects, 50 mg): 53.4 (52.1) ng/mL
tmax ([1]; healthy subjects, 50 mg): 1.50 (1.00‐3.00) h
Cmax, geometric least-squares mean ([1]; healthy subjects): 53.45 ng/mL
MRAUC (metabolite-to-parent AUC ratio) ([1]; healthy subjects): 0.0710 (38.4)
MRCmax (metabolite-to-parent Cmax ratio) ([1]; healthy subjects): 0.0619 (32.9)
AUCu [1, 6]: 2.10 (19.2) ^e ng·h/mL
Cmax,u [1, 6]: 0.561 (14.8) ^e ng/mL
AUCu ([1]; healthy subjects, 50 mg): 1.72 (14.4) ^e ng·h/mL
Cmax,u ([1]; healthy subjects, 50 mg): 0.619 (8.5) ^e ng/mL
AUC(0–t)/dose, geometric least-squares mean ([2]; healthy subjects, 50 mg): 4.841 ng·h/mL/mg
Cmax/dose, geometric least-squares mean ([2]; healthy subjects, 50 mg): 1.809 ng/mL/mg
t1/2 ([2]; healthy subjects, 50 mg): 9.24 (3.33) h
AUC(0–t)/dose [2, 8]: 4.84 (43.4) ng·h/mL/mg
Cmax/dose [2, 8]: 1.81 (57.0) ng/mL/mg
tmax ([2]; healthy subjects, 50 mg): 1.00 (1.00‐2.00) h
AUC(0-t)/dose lower than in healthy subjects ([2]; mild hepatic impairment): 49%
Cmax/dose lower than in healthy subjects ([2]; mild hepatic impairment): 56%
AUC(0–t)/dose, geometric least-squares mean ([2]; mild hepatic impairment, 50 mg): 2.445 ng·h/mL/mg
Cmax/dose, geometric least-squares mean ([2]; mild hepatic impairment, 50 mg): 0.8041 ng/mL/mg
t1/2 ([2]; mild hepatic impairment, 50 mg): 5.18 (1.51) ^f h
AUC(0–t)/dose [2, 9]: 2.45 (41.1) ng·h/mL/mg
Cmax/dose [2, 9]: 0.804 (57.7) ng/mL/mg
tmax ([2]; mild hepatic impairment, 50 mg): 1.50 (1.00‐4.00) h
AUC(0–t)/dose, Hepatic impairment/healthy ratio (90%CI) ([2]; mild vs healthy): 50.51 (28.28, 90.19) %
Cmax/dose, Hepatic impairment/healthy ratio (90%CI) ([2]; mild vs healthy): 44.44 (25.70, 76.85) %
AUC(0-t)/dose lower than in healthy subjects ([2]; moderate hepatic impairment): 62%
Cmax/dose lower than in healthy subjects ([2]; moderate hepatic impairment): 70%
AUC(0–t)/dose [2, 10]: 1.83 (129.6) ng·h/mL/mg
Cmax/dose [2, 10]: 0.548 (102.8) ng/mL/mg
t1/2 [2, 11]: 7.72 (2.92) ^i h
tmax [2, 11]: 1.25 (1.00‐1.50) ^f h
AUC(0–t)/dose, geometric least-squares mean [2, 12]: 1.826 ng·h/mL/mg
Cmax/dose, geometric least-squares mean [2, 12]: 0.5485 ng/mL/mg
AUC(0–t)/dose, Hepatic impairment/healthy ratio (90%CI) ([2]; moderate vs healthy): 37.72 (21.12, 67.37) %
Cmax/dose, Hepatic impairment/healthy ratio (90%CI) ([2]; moderate vs healthy): 30.31 (17.53, 52.42) %
MRCmax (metabolite-to-parent Cmax ratio) ([2]; severe hepatic impairment, 20 mg (N = 3), geometric mean (gCV%)): 0.00778 (29.2) ^h
Cmax/dose ([2]; severe hepatic impairment, 20 mg, geometric mean (gCV%)): 0.173 (44.3) ng/mL/mg
tmax [2, 13]: 2.00 (1.50‐2.00) ^h
dose excreted in urine ([3]; healthy subjects, 50 mg): 0.78%
dose excreted in urine ([3]; mild hepatic impairment, 50 mg): 0.64%
dose excreted in urine ([3]; moderate hepatic impairment): 0.20%
dose excreted in urine [3, 13]: 0.09%
median unbound fraction (plasma proteins; in both studies): ~0.6%
fu,av (plasma proteins; hepatic impairment study): 0.61 (0.54‐0.70) ^j %
fu,av (plasma proteins; renal impairment study): 0.688 (0.659‐0.712) ^e %
dose excreted in dialysate ([5]; ESRD, dosed 1 h before dialysis): 0.089%
fraction excreted in urine ([5]; healthy subjects, 50 mg): 0.73%
Compound: O=C(NOCCO)c1cc2nc[nH]c2c(F)c1Nc1ccc(Br)cc1Cl [N‐desmethyl selumetinib]
AUC and Cmax as percentage of the parent compound [4]: ~7%
